Screening results: PubChem BioAssay, several laboratories
FLuc inhib CS: inhibits firefly luciferase, flagging false hits in luciferase inhibition screens; 200,000 tested, 1.5% active; ATPLite firefly luciferase biochemical luminescence, 10 min; inhibition, % at 10 µM;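 active = inhibition above about 50% when tested at 10 µM, limit read from the data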
Target sequence (P08659 whole entry, looked up): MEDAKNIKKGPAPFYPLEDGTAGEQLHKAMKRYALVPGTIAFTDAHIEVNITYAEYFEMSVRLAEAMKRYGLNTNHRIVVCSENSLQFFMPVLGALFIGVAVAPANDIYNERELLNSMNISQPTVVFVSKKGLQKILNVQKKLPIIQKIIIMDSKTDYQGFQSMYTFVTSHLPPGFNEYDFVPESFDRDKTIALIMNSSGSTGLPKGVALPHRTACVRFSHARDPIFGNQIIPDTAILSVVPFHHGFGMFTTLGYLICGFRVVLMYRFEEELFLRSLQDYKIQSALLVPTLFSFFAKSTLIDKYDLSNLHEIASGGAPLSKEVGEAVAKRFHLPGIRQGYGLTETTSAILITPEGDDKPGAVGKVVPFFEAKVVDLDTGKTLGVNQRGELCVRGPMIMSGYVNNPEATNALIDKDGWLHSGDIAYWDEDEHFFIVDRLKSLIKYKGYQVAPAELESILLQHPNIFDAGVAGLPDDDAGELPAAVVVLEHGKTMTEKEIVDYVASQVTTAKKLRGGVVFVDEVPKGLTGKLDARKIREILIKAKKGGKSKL
FLuc stim CS: firefly luciferase counter-screen for stimulation assays | P08659 | ATPlite luciferase biochemical, luminescence, 10 min; 0 = ATP-free wells, 1 = DMSO control | activation factor at 10 µM | 200,000 tested, under 10 active;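 active = luciferase activation factor, scaled between plate controls, of at least 2 with compound at 10 µM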
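Assay system: Luciferase/luciferin detection reagent, cell-free biochemical luciferase assay / Read-out: luciferase activation / Benchmarks: No-ATP low control, compound-free enzyme-plus-ATP high control / Medium: PBS buffer for ATP / Detection: luminescence measurement of luciferase light output / Schedule: 10 min at ambient temperature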
PPC-1+TRAIL kill: PPC-1 cancer cell killing with TRAIL present. PPC-1 cells + TRAIL, ATPLite viability luminescence. cell killing (% activity), % at 4 µM or 5 µM. 220,000 tested, 0.41% active;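 active = cell killing above 50% in the first pass at 4 µM, then a duplicate retest at 5 µM averaging 50% or more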;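 note: plate controls were cells with TRAIL plus DMSO for no effect and medium-only wells lacking cells for full effect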
TRAIL sens C8: caspase-8 TRAIL sensitization. NB7+C8 cells + TRAIL, ATPlite viability luminescence. AID 624354. 360,000 tested, 1% active. inhibition (viability loss, TRAIL sensitization), % at 10 µM;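 active = compounds causing at least 50% loss of cell viability in the single-dose screen, relative to plate controls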
HSP90 refold inh: HSP90 refolding inhibition in rabbit reticulocyte lysate; 290,000 tested, 0.91% active; luciferase refolding luminescence, 3 h; inhibition, % at 5.6 µM;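 active = inhibition above the screen-wide mean plus 3 SD, computed separately per campaign, cut at about 16% in these data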;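 note: 0% = DMSO wells and 100% = 60 µM geldanamycin wells; inhibitors lower the luminescence because luciferase stays unfolded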
* hit, by the source's call. This is a sample that favours compounds with a hit; in the whole collection about 2% have one here.

What do the screens show for `Cc1cc(C)n(-c2nnc(NC34CC5CC(CC(C5)C3)C4)nn2)n1`?
FLuc inhib CS: 66*; FLuc stim CS: 0.3; PPC-1+TRAIL kill: 6; TRAIL sens C8: 34; HSP90 refold inh: -5

What do the screens show for `CCC(O)(CC)C(=O)NN(C(=O)CCl)c1ccccc1`?
FLuc inhib CS: -5; FLuc stim CS: 1.1; PPC-1+TRAIL kill: -6; TRAIL sens C8: 19; HSP90 refold inh: 2

How did Cc1cc(=O)n2[nH]c(-c3ccc(F)cc3)nc2n1 do in these assays?
FLuc inhib CS: 66*; FLuc stim CS: 0.3; PPC-1+TRAIL kill: 37; TRAIL sens C8: 51*; HSP90 refold inh: -3

How did O=C(N/N=C/c1ccc(C(F)(F)F)cc1)c1ccc(O)cc1 do in these assays?
FLuc inhib CS: 53*; FLuc stim CS: 0.5; PPC-1+TRAIL kill: 26; TRAIL sens C8: 23; HSP90 refold inh: -4

What do the screens show for `COc1ccc(CCN2C(=O)CCC2(C)c2nnnn2-c2ccc3c(c2)OCCO3)cc1OC` (stereo not drawn)?
TRAIL sens C8: -1

Results for O=C(N/N=C1/SCC(=O)N1Cc1ccco1)c1ccccc1F ?
FLuc inhib CS: 0; FLuc stim CS: 1; PPC-1+TRAIL kill: -12; TRAIL sens C8: 3; HSP90 refold inh: 2

What do the screens show for `N#Cc1c(/N=C/c2cccs2)sc2c1CCCCC2`?
FLuc inhib CS: 86*; FLuc stim CS: 0.1; PPC-1+TRAIL kill: -8; TRAIL sens C8: 54*; HSP90 refold inh: 7

Results for N/C(=N/O)c1nc(N2CCCC2)nc(N(c2ccccc2)c2ccccc2)n1 ?
FLuc inhib CS: -11; FLuc stim CS: 1.1; PPC-1+TRAIL kill: 27; TRAIL sens C8: 59*; HSP90 refold inh: 4

Results for CC(C)(C)OC(=O)NCCCCCNC(=O)c1[nH]cnc1C(=O)Nc1cc(Br)ccc1F ?
TRAIL sens C8: 58*

How did COc1cc([N+](=O)[O-])c(C)cc1NC(=O)c1ccc(OC)c(OC)c1 do in these assays?
TRAIL sens C8: 0

What do the screens show for `Cc1nnc(NC2=NCCC2)o1`?
FLuc inhib CS: 0; FLuc stim CS: 1; PPC-1+TRAIL kill: 3; TRAIL sens C8: -6; HSP90 refold inh: 2

Results for COc1ccc(-c2cn(CC[C@@H]3CC[C@H](NC(=O)Cc4ccccn4)[C@@H](CO)O3)nn2)cc1 ?
TRAIL sens C8: 1

What do the screens show for `CN(C)c1ccc(N=Nc2ccccc2C(=O)OCC(=O)NC2CCCC2)cc1`?
FLuc inhib CS: 59*; FLuc stim CS: 0.4; PPC-1+TRAIL kill: 29; TRAIL sens C8: 20; HSP90 refold inh: 1

What do the screens show for `CC1(C)C/C(=N\NC(=S)Nc2ccccc2F)c2cc(O)ccc2O1`?
FLuc inhib CS: -3; FLuc stim CS: 1; PPC-1+TRAIL kill: 10; TRAIL sens C8: -2; HSP90 refold inh: 0

How did CN(C(=O)c1cccc(NC(=O)Cc2cccc(NC(=O)C3CCN(C(=O)c4ccccc4)CC3)c2)c1)C1CC1 do in these assays?
TRAIL sens C8: -2

How did O=C(Cc1cc(C(F)(F)F)cc(C(F)(F)F)c1)Nc1c(-c2ccccc2)[nH][nH]c1=O do in these assays?
TRAIL sens C8: -11

How did NC(=O)N/N=C/c1cn(-c2ccccc2)nc1-c1cccs1 do in these assays?
FLuc inhib CS: 70*; FLuc stim CS: 0.3; PPC-1+TRAIL kill: 44; TRAIL sens C8: 39; HSP90 refold inh: 2

What do the screens show for `COc1cccc(C(NC(C)=O)c2nc(-c3ccc(F)cc3OC)cs2)c1` (stereo not drawn)?
TRAIL sens C8: -23

Results for O=C(NCCO)c1ccc(-c2cnc3cccnn23)cc1 ?
TRAIL sens C8: -9

What do the screens show for `Cc1ccccc1/C=N/Nc1nc2ccccc2[nH]1`?
FLuc inhib CS: 15; FLuc stim CS: 0.8; PPC-1+TRAIL kill: -5; TRAIL sens C8: 1; HSP90 refold inh: 5

How did O=C1Nc2ccccc2N(C(=O)c2ccc3ccccc3c2)C1c1nc2ccccc2[nH]1 (stereo not drawn) do in these assays?
TRAIL sens C8: 58*

How did COc1ccc(S(=O)(=O)c2ccc(OC)cc2)cc1 do in these assays?
FLuc inhib CS: -9; FLuc stim CS: 1.1; PPC-1+TRAIL kill: 20; TRAIL sens C8: -6; HSP90 refold inh: 4

How did COc1ccc(C(=O)CSc2nc3c(c(=O)n(C)c(=O)n3C)n2C)cc1 do in these assays?
FLuc inhib CS: 0; FLuc stim CS: 1; HSP90 refold inh: -1

Results for O=C(Nc1nnc(-c2ccccc2Cl)o1)c1ccco1 ?
FLuc inhib CS: 66*; FLuc stim CS: 0.3; PPC-1+TRAIL kill: 30; TRAIL sens C8: 45; HSP90 refold inh: 0

Results for Cc1ccc(-c2cc(C(=O)N3CCN(c4ccccc4O)CC3)c3ccccc3n2)o1 ?
TRAIL sens C8: 65*; HSP90 refold inh: -5

Results for CCOc1ccc(N(CC(=O)N2CCOCC2)S(=O)(=O)c2ccc(F)cc2)cc1 ?
TRAIL sens C8: -14; HSP90 refold inh: 4

Results for C=CCC[C@@H](CCCCC)OC(=O)/C=C/[C@@H](O)[C@H](O)C[C@@H](O)CC=C ?
TRAIL sens C8: -10

Results for COC(=O)C1=C(C)N(Cc2ccccc2)C(=NCC(C)C)N[C@H]1c1cccc(C(F)(F)F)c1 ?
TRAIL sens C8: 56*

Results for Cc1ccc(/C=C/C(=O)c2c(C)nc3ccccn23)cc1 ?
FLuc inhib CS: 54*; FLuc stim CS: 0.5; PPC-1+TRAIL kill: 7; TRAIL sens C8: 22; HSP90 refold inh: -6

How did CC(=O)C[C@H](O)CC(=O)[C@@H]1OC(=O)CCCCCc2ccccc21 do in these assays?
TRAIL sens C8: -18

How did CC(=O)Nc1cccc(NC(=O)Nc2ccc(C(C)=O)cc2)c1 do in these assays?
FLuc inhib CS: 29; FLuc stim CS: 0.7; PPC-1+TRAIL kill: 19; TRAIL sens C8: 14; HSP90 refold inh: 4

How did Clc1ccc(Cn2ncc3c(N4CCN(c5ccccc5)CC4)ncnc32)cc1 do in these assays?
TRAIL sens C8: 74*

How did Cc1cccc2sc(NNC(=O)c3ccc(S(=O)(=O)N4CCCC(C)C4)cc3)nc12 (stereo not drawn) do in these assays?
FLuc inhib CS: 1; FLuc stim CS: 1; PPC-1+TRAIL kill: 12; TRAIL sens C8: 67*; HSP90 refold inh: 8

What do the screens show for `Cc1ccc(C(=O)/C=C/c2ccc(F)cc2)o1`?
FLuc inhib CS: 85*; FLuc stim CS: 0.2; PPC-1+TRAIL kill: 5; TRAIL sens C8: 4; HSP90 refold inh: -2

What do the screens show for `C#Cc1ccc(NC(=O)C2(C)CCN2C(=O)Cc2ccc(C(C)C)cc2)cc1` (stereo not drawn)?
TRAIL sens C8: 52*

How did Cc1ccc2nc(-c3ccc(NC(=O)COC(=O)c4ccco4)cc3)sc2c1 do in these assays?
FLuc inhib CS: -1; FLuc stim CS: 1; PPC-1+TRAIL kill: 55*; TRAIL sens C8: 71*; HSP90 refold inh: -3

Results for COc1ccc(N(C(=O)CCl)C(C(=O)NCCc2ccccc2)c2cccs2)cc1 (stereo not drawn) ?
FLuc inhib CS: -9; FLuc stim CS: 1.1; PPC-1+TRAIL kill: 47; TRAIL sens C8: 98*; HSP90 refold inh: 6
